Reference: paper PMC3931004 (The Biochemical journal, 2013)

Columns and labels:
PBD1 of PPIP5K1 = target: T1, PBD1 of PPIP5K1 (Homo sapiens, UniProt Q6PFW1); assay: SPR ligand competition: PBD1 binding to vesicular PtdIns; conditions: for fold lower affinity for PBD1 than InsP6 and 5-InsP7: from IC50 values
T1 sequence (Q6PFW1 382-917): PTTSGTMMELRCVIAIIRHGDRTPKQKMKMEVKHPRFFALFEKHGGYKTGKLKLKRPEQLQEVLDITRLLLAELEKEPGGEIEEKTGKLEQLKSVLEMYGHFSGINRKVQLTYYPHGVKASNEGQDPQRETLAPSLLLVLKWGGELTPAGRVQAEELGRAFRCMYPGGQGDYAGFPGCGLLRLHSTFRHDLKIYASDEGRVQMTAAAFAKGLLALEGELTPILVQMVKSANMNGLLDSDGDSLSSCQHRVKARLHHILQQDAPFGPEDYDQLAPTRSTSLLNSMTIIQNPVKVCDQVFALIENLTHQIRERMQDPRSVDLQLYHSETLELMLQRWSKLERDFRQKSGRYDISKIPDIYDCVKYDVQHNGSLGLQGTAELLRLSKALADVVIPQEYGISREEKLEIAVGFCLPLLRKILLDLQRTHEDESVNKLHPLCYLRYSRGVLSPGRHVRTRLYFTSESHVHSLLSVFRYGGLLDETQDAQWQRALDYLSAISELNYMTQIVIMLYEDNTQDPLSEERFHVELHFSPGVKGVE

[1] = target: Akt^PH (human recombinant AKT1) (Homo sapiens, UniProt P31749); assay: SPR ligand competition: Akt binding to vesicular PtdIns
SIN1^PH = SIN1^PH (Homo sapiens, UniProt Q9BPZ7); assay: SPR ligand competition: SIN1^PH binding to vesicular PtdIns
GRP1^PH = target: T2, GRP1^PH (Mus musculus, UniProt O08967); assay: SPR ligand competition: GRP1^PH association with PtdIns; format: binding; conditions: Supplementary Figure S2
T2 sequence (O08967 261-387 limits assumed): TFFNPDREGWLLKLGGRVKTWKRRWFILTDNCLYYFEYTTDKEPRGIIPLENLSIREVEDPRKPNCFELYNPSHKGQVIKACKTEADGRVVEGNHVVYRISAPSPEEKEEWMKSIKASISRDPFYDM
Summary of the method: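 GRP1 PH domain expressed in E. coli BL21(DE3) at 37 °C in ampicillin LB, induced overnight at 25 °C with 1 mM IPTG at D600 0.6, lysed in imidazole-containing Hepes pH 8 buffer. SPR: protein injected at 5 μl/min over immobilized PtdIns(3,4,5)P3-containing lipid vesicles in 100 mM KCl, 10 mM NaH2PO4, 1 mM MgCl2, 25 mM Hepes pH 7.2. Signal corrected against control vesicles lacking the phosphoinositide.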

NIH 3T3 cells = assay: [3H]inositol lipid and inositol phosphate levels in NIH 3T3 cells by HPLC; format: cell-based
Summary of the method: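 NIH 3T3 cells in DMEM with 10 % FBS and 1 mM pyruvate (37 °C, 5 % CO2), [3H]inositol-labelled, serum-starved 3 h in Hepes-buffered saline-glucose medium pH 7.4. Treatment: vehicle or PDGF for 5 min, or fresh medium with or without 0.2 M sorbitol. Reactions quenched; lipids or inositol phosphates extracted and quantified by HPLC as % of total. PDGF data: mean ± S.E.M., three experiments.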

mouse embryo fibroblasts = conditions: 5 min stimulation with IGF-1, serum starved overnight; cited from earlier work
[2] = 30 min hyperosmotic stress, 0.2 M sorbitol

Sequence of SIN1^PH (Q9BPZ7 358-522): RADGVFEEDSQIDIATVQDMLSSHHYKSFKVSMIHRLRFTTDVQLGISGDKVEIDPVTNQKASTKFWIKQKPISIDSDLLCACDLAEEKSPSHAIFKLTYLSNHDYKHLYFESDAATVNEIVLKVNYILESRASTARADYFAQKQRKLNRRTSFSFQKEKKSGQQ
Sequence of Akt^PH (human recombinant AKT1) (P31749 5-108 limits assumed): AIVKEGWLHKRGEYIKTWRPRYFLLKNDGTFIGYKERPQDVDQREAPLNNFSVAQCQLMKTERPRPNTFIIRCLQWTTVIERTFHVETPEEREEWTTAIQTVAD

O=P(O)(O)O[C@@H]1[C@@H](OP(=O)(O)O)[C@@H](OP(=O)(O)O)[C@@H](OP(=O)(O)OP(=O)(O)O)[C@H](OP(=O)(O)O)[C@H]1OP(=O)(O)O [1-InsP7]
IC50 (PBD1 of PPIP5K1): 43 µM | fold lower affinity for PBD1 than InsP6 and 5-InsP7 (PBD1 of PPIP5K1): 6–7 fold | IC50 [1]: 45 µM | IC50 (SIN1^PH): > 100 µM

O=P(O)(O)O[C@H]1[C@@H](OP(=O)(O)O)[C@H](OP(=O)(O)O)[C@@H](OP(=O)(O)OP(=O)(O)O)[C@H](OP(=O)(O)O)[C@H]1OP(=O)(O)O [5-InsP7]
IC50 (PBD1 of PPIP5K1): 5 µM | IC50 [1]: 7 µM | IC50 (SIN1^PH): 3.7 µM | inhibition of GRP1^PH association with PtdIns(3,4,5)P3, relative potency (GRP1^PH): only marginally more potent than InsP6

O=P(O)(O)O[C@H]1[C@H](OP(=O)(O)O)[C@@H](OP(=O)(O)O)[C@H](OP(=O)(O)O)[C@@H](OP(=O)(O)O)[C@H]1OP(=O)(O)O [InsP6]
IC50 (PBD1 of PPIP5K1): 7 µM | IC50 [1]: 14 µM | IC50 (SIN1^PH): 6 µM

O=P(O)(O)O[C@@H]1[C@@H](OP(=O)(O)O)[C@H](OP(=O)(O)OP(=O)(O)O)[C@@H](OP(=O)(O)O)[C@H](OP(=O)(O)OP(=O)(O)O)[C@@H]1OP(=O)(O)O [InsP8, bis-diphosphoinositol tetrakisphosphate]
IC50 (PBD1 of PPIP5K1): 32 µM | fold lower affinity for PBD1 than InsP6 and 5-InsP7 (PBD1 of PPIP5K1): 6–7 fold | IC50 [1]: > 50 µM | IC50 (SIN1^PH): > 100 µM

OC[C@@H](O)[C@@H](O)[C@H](O)[C@@H](O)CO [sorbitol]
elevation of PtdIns(3,4,5)P3 levels (NIH 3T3 cells; [2]): 4.5 fold | increase in InsP8 concentration (NIH 3T3 cells; [2]): 4.5 fold

IGF-1: insulin-like growth factor 1
increase in levels of InsP6 and InsP7 (mouse embryo fibroblasts): 2 fold

PDGF
increase in levels of PtdIns(3,4,5)P3 (NIH 3T3 cells; 5 min stimulation with 50 ng/ml PDGF, 3 h serum starved): 2 fold
